From paper PMC10829792 (Cell Reports Medicine, 2024)

What was measured:
U2932 cells = experiment: Cell viability, trypan blue assay; assay type: cell-based, human; conditions: U2932 cells treated with only romidepsin (10 nM) or γPNA2-NLS (8 μM)
Raji cells = experiment: Cell viability, trypan blue assay; assay type: cell-based, human; conditions: romidepsin with or without γPNA2-NLS, mean, n = 3
DLBCL PDX tumors = experiment: Histology and immunohistochemistry; assay type: in vivo, mouse; conditions: romidepsin study, n = 2 mice per group, n > 4 images
Procedure, shortened: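 DLBCL PDX mice grouped at tumour volume 100–150 mm³. Romidepsin 1 mg/kg i.p. on days 0 and 6; test compound 5 mg/kg on days 1, 4, 7 and 10. Mice euthanized at 1800–2000 mm³.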

U2932 xenograft mice = experiment: Tumor growth and survival study in U2932 xenograft mice; assay type: in vivo, mouse; conditions: romidepsin 1 mg/kg i.p. on days 0 and 6, n = 8
Procedure, shortened: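 Mice bearing U2932 tumours of 100–150 mm³ were randomised. Romidepsin 1 mg/kg i.p. on days 0 and 6, and test compound 5 mg/kg on days 1, 4, 7 and 10, alone or combined. Vehicle group included.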

[1] = tested on: DLBCL patient-derived xenograft (PDX) mice; experiment: Tumor growth in DLBCL PDX mice; assay type: in vivo, mouse; conditions: γPNA2-NLS 5 mg/kg, romidepsin 1 mg/kg i.p., n = 5 per group
Procedure, shortened: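 DLBCL PDX fragments were serially implanted, reharvested at ~1500 mm³, and grouped at 100–150 mm³. Dosing followed the U2932 xenograft regimen: romidepsin 1 mg/kg i.p. days 0 and 6; test compound 5 mg/kg days 1, 4, 7 and 10. Body weight and tumour volume were recorded daily. Endpoint was tumour volume 1800–2000 mm³.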

γH2AX in HeLa cells = experiment: γH2AX foci assay, immunofluorescence; assay type: cell-based, human; conditions: 24 h, γPNA2-NLS 8 μM, bleomycin 50 and 150 μM
Procedure, shortened: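 HeLa cells were seeded at 100,000/well and exposed for 24 h to test compound (8 μM) or bleomycin (50 and 150 μM). Nuclei were stained with NucBlue (25 min, 37°C). Cells were fixed in 4% PFA (10 min, RT), permeabilised with 0.1% Triton X in PBS, and stained with PE-conjugated anti-γH2AX (2 h, 37°C). Read-out was fluorescence microscopy.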

| Compound | viability, day 4, single treatments (U2932 cells) | reduction in viability, day 4 (Raji cells) | caspase-3 activation, fold increase (DLBCL PDX tumors) | reduction of tumor growth (U2932 xenograft mice) | lower tumor volumes / decrease on day 35 [1] | γH2AX immunofluorescence staining (γH2AX in HeLa cells) |
| --- | --- | --- | --- | --- | --- | --- |
| C/C=C1\NC(=O)[C@H]2CSSCC/C=C/[C@H](CC(=O)N[C@H](C(C)C)C(=O)N2)OC(=O)[C@H](C(C)C)NC1=O [romidepsin] | 50 % viability | 58% | ~5 fold | 2 fold | 1.3 fold | – |
| bleomycin | – | – | – | – | – | increased γH2AX-positive nuclei |
